The nature of data set [1]: AUC (all) in ICR mouse at 10 mg/kg, po measured upto 24 hrs by LC-MS/MS analysis. The settings on record: in vivo. Further details: route oral, dose 10 mg/kg, time <=24. In kind it is ADME, organism-based. In a few lines: (§1)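 Female ICR mice, n=3 per group, given test compound orally. Blood sampled at 0.5, 1, 2, 4, 7 and 24 h post dose; plasma levels quantified by LC-MS/MS. Parameters from non-compartmental analysis.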

Data set [2] concerns the target T1, Histamine H4 receptor (Mus musculus, UniProt Q91ZY2).
T1 sequence (Q91ZY2 whole entry): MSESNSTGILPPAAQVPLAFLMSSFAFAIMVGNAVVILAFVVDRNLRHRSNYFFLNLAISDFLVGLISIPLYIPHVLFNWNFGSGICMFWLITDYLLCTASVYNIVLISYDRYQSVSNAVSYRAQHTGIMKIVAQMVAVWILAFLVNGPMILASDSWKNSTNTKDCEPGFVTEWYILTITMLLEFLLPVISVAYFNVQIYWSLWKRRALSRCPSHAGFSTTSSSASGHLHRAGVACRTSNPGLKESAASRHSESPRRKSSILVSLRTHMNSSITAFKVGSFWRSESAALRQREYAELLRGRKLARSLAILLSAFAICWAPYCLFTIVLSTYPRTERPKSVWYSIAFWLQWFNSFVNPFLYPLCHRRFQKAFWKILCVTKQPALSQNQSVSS
The data set can be described thus: Antagonist activity at recombinant mouse histamine H4 receptor expressed in CHO-K1 cells assessed as inhibition of R-alpha-methylhistamine induced stimulation of [35S]-GTPgammaS binding by scintillation proximity assay. The class given is functional, cell membranes, Cell membrane. In a few lines:
(§2)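 GTPγ35S binding on recombinant mouse H4R, run by an outside contractor. R-α-methylhistamine served as reference agonist and thioperamide as reference antagonist.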
(In general: Binding of GTPγS marks nucleotide exchange on a G protein.)

The nature of data set [3]: AUC (all) in ICR mouse at 2 mg/kg, po measured upto 24 hrs by LC-MS/MS analysis. In kind it is ADME, organism-based. Further details: route oral, dose 2 mg/kg, time <=24. The settings on record: in vivo. In outline: as §1
The test system of data set [4] is Mus musculus. The data set can be described thus: Anti-pruritus activity in oxazolone-induced Balb/c mouse model of atopic dermatitis assessed as reduction of scratching bouts at 50 mg/kg, po BID administered 30 mins prior to oxazolone challenge for 3 weeks and measured on day 25. In kind it is functional, organism-based. In a few lines: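 Female BALB/c mice (n=8), abdomen shaved. Sensitized on day 0 with topical 1% oxazolone (50 µL) in acetone/corn oil 4:1. From day 7, right ear challenged with 0.2% oxazolone (25 µL) 3 times weekly; left ear got vehicle. Oral dosing twice daily, 30 min before challenge, for 3 weeks. Scratching counted for 1 h after challenge on day 25. Ear thickness measured; ear fixed in 4% paraformaldehyde, 3 µm paraffin sections stained with H&E for epidermal thickness. Mean ± S.E.M., t-test.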

Data set [5] is described as follows: Tmax in ICR mouse at 2 mg/kg, po measured upto 24 hrs by LC-MS/MS analysis. In kind it is ADME, organism-based. The settings on record: in vivo. In a few lines:
as §1

A short description of data set [6]: Protein binding in mouse plasma. In kind it is ADME, cell-free. The settings on record: read-out: PPB (converted).
Data set [7] deals with Mus musculus. The data set can be described thus: Anti-pruritus activity in ICR mouse with C48/80-induced itching assessed as reduction of scratching bouts at 50 mg/kg, po administered 30 mins prior to […] and measured upto 20 mins. In kind it is functional, organism-based. The settings on record: time 50.0 min. In outline:
(§3)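 Female ICR mice (n=8-10 per group), back skin clipped 24 h before. Oral dose in 20% hydroxypropyl-β-cyclodextrin given 30 min before intradermal pruritogen in saline: histamine 300 nmol, substance P 100 nmol or C48/80 100 µg. Scratching bouts counted from video for 20 min after injection. Mean ± S.E.M., Student's t-test.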

Data set [8] deals with Mus musculus. The data set can be described thus: Anti-pruritus activity in ICR mouse with histamine-induced itching assessed as reduction of scratching bouts at 50 mg/kg, po administered 30 mins prior to histamine challenge and measured upto 20 mins. The class given is functional. Particulars: 50 min. In outline: as §3
Data set [9] has as its target T2, Histamine H4 receptor (Homo sapiens, UniProt Q9H3N8). Nature of the data set: Displacement of [3H]-histamine from recombinant human histamine H4 receptor expressed in CHO-K1 cell membranes measured after 30 mins by microbeta scintillation counting method. Further details: species or system Cell membrane. (In general: Loss of bound radioactivity is the signal in a displacement assay; it reports binding, not function.)

A short description of data set [10]: Ratio of anti-pruritus activity in ICR mouse with histamine-induced itching assessed as free plasma concentration causing 50% reduction of scratching bouts at 10 mg/kg, po administered 30 mins prior to histamine challenge and measured upto 20 mins to Ic50 for displacement of [3H]-histamine from recombinant mouse histamine H4 receptor expressed in CHO-K1 cell membranes. In outline:
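Itch model: female ICR mice (n=8-10), back clipped 24 h earlier, dosed orally in 20% hydroxypropyl-β-cyclodextrin 30 min before intradermal histamine (300 nmol, saline). Scratching bouts were videorecorded for 20 min. Free plasma concentration taken at Tmax. Binding used CHO-K1 mouse H4R membranes with [3H]histamine in 50 mM Tris-HCl pH 7.4, 30 min at 27 °C, then filtration and scintillation counting.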

Data set [11] concerns the target T2, Histamine H4 receptor. The data set can be described thus: Antagonist activity at recombinant human histamine H4 receptor expressed in CHO-K1 cells assessed as inhibition of R-alpha-methylhistamine induced stimulation of [35S]-GTPgammaS binding by scintillation proximity assay. The class given is functional, cell membranes, Cell membrane. In a few lines: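 Functional [35S]GTPγS binding on recombinant human H4R. Antagonism was measured against the reference agonist R-α-methylhistamine, with JNJ10191584 as the reference antagonist. Run by a contract lab.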

For data set [12], the target named is T3, 5-hydroxytryptamine receptor 3A (Homo sapiens) (UniProt P46098).
T3 sequence (whole entry): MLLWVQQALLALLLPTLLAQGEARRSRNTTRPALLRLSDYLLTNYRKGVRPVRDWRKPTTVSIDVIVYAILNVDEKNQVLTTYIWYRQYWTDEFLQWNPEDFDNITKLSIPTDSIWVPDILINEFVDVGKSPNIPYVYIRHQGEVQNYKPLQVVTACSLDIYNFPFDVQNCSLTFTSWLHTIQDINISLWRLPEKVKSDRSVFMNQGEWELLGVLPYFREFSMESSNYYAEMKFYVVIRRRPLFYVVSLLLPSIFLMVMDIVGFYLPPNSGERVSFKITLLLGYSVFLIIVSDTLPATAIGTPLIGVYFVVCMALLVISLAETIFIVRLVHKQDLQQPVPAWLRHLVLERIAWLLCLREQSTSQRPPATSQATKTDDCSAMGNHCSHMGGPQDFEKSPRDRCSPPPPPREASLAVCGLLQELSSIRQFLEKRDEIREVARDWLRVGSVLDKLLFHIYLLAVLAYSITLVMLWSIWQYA
Nature of the data set: Displacement of [3H]BRL 43694 from human recombinant 5-HT3 receptor at 10 uM after 120 mins by scintillation counting analysis relative to control.

For data set [13], the system named is Mus musculus. Nature of the data set: Anti-pruritus activity in ICR mouse with histamine-induced itching assessed as free plasma concentration causing 50% reduction of scratching bouts at 10 mg/kg, po administered 30 mins prior to histamine challenge and measured upto 20 mins. In kind it is functional. Particulars: time 50 min. In outline:
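Female ICR mice, oral dose in 20% hydroxypropyl-β-cyclodextrin 30 min before intradermal histamine (300 nmol). Scratching bouts counted over 20 min from video. Free plasma concentration at Tmax was plotted against the scratching response.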

For data set [14], the target named is T4, Histamine H4 receptor (Mus musculus) (UniProt Q91ZY2).
T4 sequence (whole entry): T1 sequence (Q91ZY2 whole entry)
Nature of the data set: Agonist activity at recombinant mouse histamine H4 receptor expressed in CHO-K1 cells assessed as stimulation of [35S]-GTPgammaS binding by scintillation proximity assay. In kind it is functional, cell membranes. The settings on record: Cell membrane. In a few lines:
as §2

The source made the active and inactive calls. The calls are words filed in the database; no cut-off is given here.

T2 sequence (Q9H3N8 whole entry): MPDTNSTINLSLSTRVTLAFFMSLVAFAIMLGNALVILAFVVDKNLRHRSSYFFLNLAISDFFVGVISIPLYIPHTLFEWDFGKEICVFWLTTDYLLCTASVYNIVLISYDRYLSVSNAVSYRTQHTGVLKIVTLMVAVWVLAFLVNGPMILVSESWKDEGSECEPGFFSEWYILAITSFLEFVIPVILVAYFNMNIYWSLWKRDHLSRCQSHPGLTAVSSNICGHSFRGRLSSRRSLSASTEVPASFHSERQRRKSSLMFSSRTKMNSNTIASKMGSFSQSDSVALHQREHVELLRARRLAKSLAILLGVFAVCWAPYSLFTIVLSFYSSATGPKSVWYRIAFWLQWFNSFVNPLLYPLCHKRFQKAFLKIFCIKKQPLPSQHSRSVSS

By AUC is commonly meant the area under the concentration-time curve, a measure of exposure. A lower AUC goes with less exposure. In general, IC50 refers to the concentration that inhibits the measured activity by half. A word on the Tmax: it is the time from dosing to the highest level. A word on the inhibition in vivo: it is the drop in the measured response relative to a control, in per cent. A word on the inhibition: it is the share of the control response that was lost under treatment. In the case of `CNC1CN(c2nc3ncc(Br)cc3n3nnnc23)C1`, the AUC at 24 h turned out to be 5400 ng·h/mL in [1] and 251 ng·h/mL in data set [3]. The IC50 in [2] is 690 nM; in [9] it was 27 nM; in data set [11], 28 nM. The outcome in data set [4] and in data set [7] was Active. Further, the Tmax in [5] is 30 min. For the same molecule, in [6], the fraction unbound is 0.348. For the same molecule, in [8], the inhibition in vivo at 50 mg/kg was 100%. Further, the Ratio in data set [10] stood at 3. For the same molecule, in [12], the inhibition amounted to 14%. The “Cp(f)” value in data set [13] is 1.89 µM. In data set [14], the result was inactive.

Source of the values: ChEMBL document CHEMBL4765239, “Discovery of a Novel Highly Selective Histamine H4 Receptor Antagonist for the Treatment of Atopic Dermatitis” (J Med Chem, 2018).
